# Assay results gathered from unrelated publications.
# Each line is one published result; the experiments were not run side by side. pIC50: −log10 of the molar value.
# Cell line: SK-BR-3
# Read-out: cell growth or viability
SMILES,method,time,quantity,result
CC(=O)O[C@H]1C(=O)[C@@]2(C)[C@H]([C@H](OC(=O)c3ccccc3)[C@]3(O)C[C@H](OC(=O)[C@H](O)[C@@H](NC(=O)c4ccccc4)c4ccccc4)C(C)=C1C3(C)C)[C@]1(OC(C)=O)CO[C@@H]1C[C@@H]2O,MTT,72 h,pIC50,8.30
CC(=O)c1c(C)c2cnc(Nc3ccc(N4CCNCC4)cn3)nc2n(C2CCCC2)c1=O,resazurin,,GI50,5 µM
COc1cccc2c1C(=O)c1c(O)c3c(c(O)c1C2=O)C[C@@](O)(C(=O)CO)C[C@@H]3O[C@H]1C[C@H](N)[C@H](O)[C@H](C)O1,MTT,72 h,pIC50,5.78
CC(C)C[C@H](NC(=O)[C@H](Cc1ccccc1)NC(=O)c1cnccn1)B(O)O,ATP luminescence,,pIC50,8.06
NNc1nc(Nc2ccccc2)nc(Nc2ccc(Br)cc2)n1,SRB,72 h,pIC50,< 4.52
COc1cc(OC)c(/C=C/S(=O)(=O)Nc2ccc(OC)c(N)c2)c(OC)c1,trypan blue,96 h,pIC50,8.40
Cc1cc(C)n(-c2nc(NN=Cc3c[nH]c4ccccc34)nc(Nc3ccc(Br)cc3)n2)n1,SRB,72 h,pIC50,5.22
COc1cc(Nc2nccc(-c3cnn4nc(OC)ccc34)n2)cc(C(F)(F)F)c1,ATP luminescence,,pIC50,6.47
COC1=C2C[C@@H](C)C[C@H](OC)[C@H](O)[C@@H](C)/C=C(\C)[C@H](OC(N)=O)[C@@H](OC)/C=C\C=C(/C)C(=O)NC(=CC1=O)C2=O,SRB,72 h,pIC50,7.30
CN1CCN(c2ccc(Nc3ncc4cc(C#N)c(=O)n(C5CCCC5)c4n3)cc2)CC1,resazurin,96 h,GI50,0.6 µM
